Measurements as given in PubChem BioAssay AID504436 (Sanford-Burnham Center for Chemical Genomics, 2011).
The source made the active and inactive calls.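 How the source made its calls: active means mean IC50 below 20 µM in the confirmatory beta-arrestin antagonist test; inactive means the rest.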

target: Apelin receptor (Homo sapiens) (UniProt P35414); test: APJ receptor antagonists, beta-arrestin recruitment, SAR follow-up, cell-based, CHO-K1 AGTRL-1, PathHunter luminescence, set 5 (AID 504436); conditions: antagonist
Sequence (P35414 whole entry, looked up, the tested form may be a part): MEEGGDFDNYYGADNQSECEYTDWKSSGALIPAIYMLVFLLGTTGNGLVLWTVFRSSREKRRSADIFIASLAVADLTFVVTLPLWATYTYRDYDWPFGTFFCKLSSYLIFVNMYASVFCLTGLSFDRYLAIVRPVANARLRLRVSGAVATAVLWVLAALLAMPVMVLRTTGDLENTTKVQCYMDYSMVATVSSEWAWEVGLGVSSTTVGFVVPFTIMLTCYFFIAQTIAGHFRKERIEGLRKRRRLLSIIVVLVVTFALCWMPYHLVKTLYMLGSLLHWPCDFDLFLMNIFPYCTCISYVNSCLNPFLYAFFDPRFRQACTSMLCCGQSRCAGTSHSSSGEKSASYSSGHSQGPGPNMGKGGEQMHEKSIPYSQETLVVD
Procedure, shortened: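 System: CHO-K1 PathHunter APJ beta-arrestin cells / Detection: luminescence from beta-gal fragment complementation upon beta-arrestin recruitment / Times: overnight seeding, 90 min exposure at 25 °C, 60 min detection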

Row | Compound | IC50
1 | Cc1cc(C)nc(SCc2cc(=O)c(OC(=O)c3ccc(-c4nccs4)cc3)co2)n1 | > 79 µM (inactive)
2 | Cc1ccnc(SCc2cc(=O)c(NC(=O)c3ccc([N+](=O)[O-])cc3)co2)n1 | > 79 µM (inactive)
3 | Cc1ccc(SCc2cc(=O)c(OC(=O)c3ccc(Cl)c([N+](=O)[O-])c3)co2)cc1 | 12.8 µM
4 | O=C(Oc1coc(CN2CCOCC2)cc1=O)c1ccc([N+](=O)[O-])cc1 | 16.4 µM
5 | O=C(Oc1coc(CSc2ccc(Cl)cc2)cc1=O)c1ccc(Cl)c([N+](=O)[O-])c1 | 4.53 µM
6 | O=C(Oc1coc(CN2CCOCC2)cc1=O)c1ccccc1 | > 79 µM (inactive)
7 | O=C(Oc1coc(CSc2ccc(OC(F)(F)F)cc2)cc1=O)c1ccc(Cl)c([N+](=O)[O-])c1 | inactive
8 | COc1ccc(SCc2cc(=O)c(OC(=O)c3ccc(Cl)c([N+](=O)[O-])c3)co2)cc1 | 8.27 µM
